PPC-1+TRAIL kill – PPC-1 cancer cell killing with TRAIL present; AID 1443; actives 0.41% (n = 220,000); cell killing (% activity), % at 4 µM or 5 µM; PPC-1 cells + TRAIL, ATPLite viability luminescence;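 active = cell killing above 50% in the first pass at 4 µM, then a duplicate retest at 5 µM averaging 50% or more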
FLuc inh counter – inhibits firefly luciferase, flagging false hits in luciferase inhibition screens; P08659; ATPLite firefly luciferase biochemical luminescence, 10 min; inhibition, % at 10 µM; actives 1.5% (n = 200,000);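 active = inhibition above about 50% when tested at 10 µM, limit read from the data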
Target sequence (P08659 whole entry, looked up): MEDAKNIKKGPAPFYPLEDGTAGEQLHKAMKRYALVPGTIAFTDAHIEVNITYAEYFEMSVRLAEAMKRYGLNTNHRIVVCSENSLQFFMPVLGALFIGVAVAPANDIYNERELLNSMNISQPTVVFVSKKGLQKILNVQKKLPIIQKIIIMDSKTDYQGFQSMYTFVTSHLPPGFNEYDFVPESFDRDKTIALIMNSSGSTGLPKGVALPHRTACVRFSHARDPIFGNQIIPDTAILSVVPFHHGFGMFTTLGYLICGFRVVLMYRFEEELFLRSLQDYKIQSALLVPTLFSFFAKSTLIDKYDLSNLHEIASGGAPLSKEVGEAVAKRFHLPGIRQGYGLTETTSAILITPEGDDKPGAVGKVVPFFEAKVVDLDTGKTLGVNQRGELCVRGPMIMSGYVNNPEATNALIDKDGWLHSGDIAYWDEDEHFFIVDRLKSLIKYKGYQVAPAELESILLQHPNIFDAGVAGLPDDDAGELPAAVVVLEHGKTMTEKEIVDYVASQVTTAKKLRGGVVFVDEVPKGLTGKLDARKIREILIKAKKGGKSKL
HSP90 inh – inhibitors of HSP90 luciferase refolding in rabbit reticulocyte lysate; luciferase refolding luminescence, 3 h; inhibition, % at 5.6 µM; actives 0.91% (n = 290,000);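 active = inhibition above the screen-wide mean plus 3 SD, computed separately per campaign, cut at about 16% in these data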;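 also: inhibitors lower the luminescence because luciferase stays unfolded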
TRAIL sens C8 – sensitizes caspase-8 expressing cells to TRAIL; NB7+C8 cells + TRAIL, ATPlite viability luminescence; inhibition (viability loss, TRAIL sensitization), % at 10 µM; actives 1% (n = 360,000);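 active = compounds causing at least 50% loss of cell viability in the single-dose screen, relative to plate controls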
FLuc act counter – firefly luciferase counter-screen for stimulation assays; P08659; ATPlite luciferase biochemical, luminescence, 10 min; 0 = ATP-free wells, 1 = DMSO control; activation factor at 10 µM; 200,000 tested, under 10 active; AID 1027;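 active = luciferase activation factor, scaled between plate controls, of at least 2 with compound at 10 µM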
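Assay system: Luciferase/luciferin detection reagent, cell-free biochemical luciferase assay / Read-out: luciferase activation / Benchmarks: No-ATP low control, compound-free enzyme-plus-ATP high control / Medium: PBS buffer for ATP / Detection: luminescence measurement of luciferase light output / Schedule: 10 min at ambient temperature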
Hits are given with their value; i = inactive; nt = no result given. In the library only some 2% were active in any assay of this set; here they are far more common.

SMILES | PPC-1+TRAIL kill | FLuc inh counter | HSP90 inh | TRAIL sens C8 | FLuc act counter
CCC1SC(=NC(=O)c2ccc(Cl)c(Cl)c2)NC1=O (stereo not drawn) | i | 59 | i | i | i
CC1CCc2cc(F)ccc2N1C(=O)CCl (stereo not drawn) | i | i | i | 94.0 | i
O=C1C=C(Nc2ccccc2)c2ccccc2C1=O | i | i | 17 | i | i
C[C@H](CO)N1C[C@H](C)[C@H](CN(C)C(=O)c2ccccc2)OCc2ccccc2-c2c(n(C)c3ccccc23)C1=O | nt | nt | nt | i | nt
CCC/C=N/NC(=O)c1cc(-c2ccccc2)nc2ccccc12 | i | i | i | i | i
C(=NN1CCCCCC1)c1ccccc1 | nt | nt | nt | i | nt
COc1ccc2c(c1)CC/C2=N\OC(=O)c1cccc(C)c1 | i | 78 | i | i | i
CS(=O)(=O)c1cnc2c(-c3ccsc3)cnn2c1N | i | 62.3 | i | i | i
CN(C)c1ccc(/C=N/Nc2nncc3ccccc23)cc1 | nt | nt | i | 65.8 | nt
CC1Cc2ccccc2N1C(=O)Cn1cnc2ccccc21 (stereo not drawn) | i | i | i | i | i
CC(C)c1ccc(-c2cc(C(=O)N3N=C(C(F)F)CC3(O)C(F)F)c3ccccc3n2)cc1 (stereo not drawn) | i | 65 | i | i | i
NS(=O)(=O)c1ccc(N/N=C/c2cn(-c3ccccc3)nc2-c2ccccc2)c([N+](=O)[O-])c1 | i | i | i | 54 | i
CCOC(=O)c1cc(C(=O)Nc2cccc(C)c2)nn1C | i | 60 | i | i | i
O=C(CSc1nnc(-c2ccc(O)cc2)o1)Nc1ccccc1 | nt | nt | i | i | nt
CCCC(=O)N(Cc1cc(=O)[nH]c2ccccc12)c1ccc(OC)cc1 | nt | nt | i | i | nt
O=C(Nc1ccccc1C(=O)O)c1ccc(Cl)c(S(=O)(=O)N2CCOCC2)c1 | i | 60.0 | i | i | i
CC(C)(C)c1ccc2c(c1)OC(C(=O)N/N=C\c1ccc[nH]1)CO2 (stereo not drawn) | nt | nt | i | 61.5 | nt
COc1ccc(/C=N/NC(=S)Nc2cccc(C(=O)O)c2)cc1OC | i | i | i | i | i
Cc1ccnc(NC(=O)Nc2ccc(Br)cc2Cl)c1 | i | i | i | i | i
CCCCn1c(=O)[nH]c(=O)c2c1nc(Cn1ncc(Cl)c(Cl)c1=O)n2CCC | nt | nt | i | 95 | nt
CN(C)C(=O)c1cccc(COc2ccc(N3C(N)=NC(N)=NC3(C)C)cc2Cl)c1 | nt | nt | nt | 83 | nt
N#Cc1cnn(-c2nc3sc4c(c3c(=O)[nH]2)CCCC4)c1N | i | 60 | i | i | i
COc1ccc([C@@H]2C[C@H]3[C@@H](CN2S(=O)(=O)c2ccccc2)C(=O)C[C@@H](c2cccc4ccccc24)N3S(=O)(=O)c2ccc(C)cc2)cc1 | nt | nt | nt | i | nt
C=CCSc1nnc(-c2ccc(Cl)cc2Cl)o1 | i | 59.3 | i | i | i
COc1ccc2oc(=Nc3cccc(F)c3)c(C(N)=O)cc2c1 | i | i | i | i | i
SMILES | PPC-1+TRAIL kill | FLuc inh counter | HSP90 inh | TRAIL sens C8 | FLuc act counter
CN(C)c1ccc(-c2nnc(-c3cccs3)o2)cc1 | i | 71.8 | i | i | i
CC(C)c1ccc(C(=O)N2CCCCC2c2cc(C(=O)Nc3ccncc3)no2)cc1 (stereo not drawn) | nt | nt | nt | i | nt
Cc1c(NC(=O)c2cccs2)cccc1NC(=O)c1cccs1 | nt | nt | i | i | nt
Cc1cc(NCCCn2ccnc2)n2nc(C)c(-c3ccccc3)c2n1 | i | i | i | i | i
COc1ccc(/C=N/NC(=O)CC(=O)N/N=C/c2ccc(OC)cc2)cc1 | i | i | i | i | i
Cc1csc(NC(=O)c2ccc(OCC3CCCO3)cc2)n1 (stereo not drawn) | i | 74 | i | 54 | i
Cc1ccc(C(=O)COC(=O)c2cc(=O)[nH]c3ccccc23)cc1C | i | 55 | i | i | i
CCOc1ccc(/C=C2/SC(=S)N(n3c(C)ccc3C)C2=O)cc1 | i | i | i | 50 | i
OCCNCCSc1nc(C2CCCCC2)n(-c2ccccc2Cl)n1 | i | nt | i | i | nt
CC(C)(C)c1ccc(C(=O)Nc2cccc([N+](=O)[O-])c2)cc1 | i | 72 | i | 55 | i
CC(OC(=O)Cc1c[nH]c2ccccc12)C(=O)Nc1ccccc1[N+](=O)[O-] (stereo not drawn) | nt | nt | nt | i | nt
O=C(Nc1nc(=O)c2ccccc2s1)c1ccc(Cl)cc1 | i | i | i | 66.8 | i
Cc1sc(=NC(=O)c2ccco2)n(C)c1-c1ccc(F)cc1 | i | 80 | i | 60 | i
O=c1c(-c2cccs2)nc2ccccc2n1C(c1ccccn1)c1nc2ccccc2[nH]1 (stereo not drawn) | nt | nt | nt | i | nt
O=[N+]([O-])c1ccc(-c2nc3ccc([N+](=O)[O-])cc3[nH]2)cc1 | i | i | i | i | i
COc1cccc(NC(=O)CSc2nnc(-c3ccc(C)cc3)o2)c1 | 57 | i | i | i | i
CN=c1sc(C(=O)Nc2ccccc2)c(C)n1C | i | i | i | i | i
C[C@@H]1CN([C@@H](C)CO)S(=O)(=O)c2ccc(Br)cc2O[C@@H]1CN(C)C(=O)C1CC1 | nt | nt | nt | i | nt
O=C(Cn1cc(COc2ccc(Cl)c(Cl)c2)nn1)NS(=O)(=O)c1ccccc1C(F)(F)F | nt | nt | nt | i | nt
O=c1[nH]c(CSc2ccccn2)nc2c1oc1ccccc12 | i | 61 | i | i | i
O=C(/C=C/Nc1ccc(Oc2ccccc2)cc1)c1ccco1 | i | 69 | i | i | i
O=C(CSc1ncccc1-c1nc2ccccc2[nH]1)NC1CC1 | i | i | i | i | i
COc1cccc(-c2nc(CS(=O)(=O)CC(=O)Nc3c(C)cccc3C)c(C)o2)c1 | i | i | 71.7 | i | i
CCN(C(=O)CSc1nnc(CNc2cccc(OC)c2)n1C1CCCCC1)C1CCS(=O)(=O)C1 (stereo not drawn) | nt | nt | i | i | nt
O=C1/C(=C\c2cccnc2)CCc2ccccc21 | i | 63 | i | i | i
SMILES | PPC-1+TRAIL kill | FLuc inh counter | HSP90 inh | TRAIL sens C8 | FLuc act counter
Cc1cc(C(=O)COC(=O)c2cccc(S(=O)(=O)N(C)C)c2)c(C)n1CC1CCCO1 (stereo not drawn) | nt | nt | nt | 62 | nt
C=C(Cl)COc1ccc2c(CCC)cc(=O)oc2c1 | i | i | i | i | i
O=C(/C=C/Nc1ccccc1C(F)(F)F)c1ccco1 | nt | 89 | i | 59 | i
Cc1ccc(C(C)(C)C)cc1S(=O)(=O)Nc1cccc(S(=O)(=O)NC2=NCCC2)c1 | i | i | i | i | i
CCN(CC)C(=S)Nc1cc(C(=O)OC)ccc1C(=O)OC | i | i | i | i | i
COc1ccccc1/C=C(/C(=O)OCC(=O)Nc1cc(C)ccc1C)c1ccccc1 | i | i | i | i | i
Cc1cc(NC(=O)c2ccc(S(=O)(=O)N3CCCC3)cc2)nc2c1c(=O)oc1ccccc12 | i | i | i | 55 | i
Cc1ccc(N/N=C/c2c(O)cc(C)oc2=O)cc1 | i | 68.1 | i | i | i
COc1ccccc1NC(=O)c1ccc(Cl)c(S(=O)(=O)N2CCOCC2)c1 | i | i | i | i | i
COc1ccc(NC(=O)CN(C)C(=O)CNC(=O)c2ccc(C)s2)cc1 | nt | nt | nt | i | nt
COc1ccc(NC(=O)[C@H](C)NC(=O)C2CCN(S(=O)(=O)c3ccc(C)cc3)CC2)cc1 | nt | nt | i | i | nt
COc1cccc(OC)c1C(=O)Nc1cccc(-c2nc3ccccc3[nH]2)c1 | i | i | i | i | i
